Assay [1] is described as follows: inhibitors of TNFa-induced NFkB p65 translocation, primary screen, imaging, HUVEC, MLSMR starter and 10KST1 sets (AID 438;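 active = inhibition above 20% together with a positive visual image hit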;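 note: compound added about 3h40 before a 20 min TNFalpha stimulation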;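 for inhibition: signal is the nuclear over cytoplasmic p65 intensity ratio per well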). The note with it: HUVEC TNFa-induced p65 nuclear translocation; cell count: measured here: nuclei count (cytotoxicity indicator), at 2.08 µM; inhibition: at 2 µM, stronger effect = higher value, 0% TNFa-plus-vehicle, 100% no-TNFa wells.
Assay [2] is described as follows: reduction of polyQ htt aggregates in cells – imaging, exon1htt(103Q)mCFP cells, high-content imaging, primary screen (AID 483;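 active = visual image review flags a hit and inhibition of aggregation exceeds 20%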;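 note: compound exposure lasted 3 days before fixation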;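 for nuclei count: percent of the per-plate median nuclei count of sample wells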). The note with it: exon1htt(103Q)mCFP cell line, aggregate imaging, at 2 µM; inhibition of aggregation: stronger effect = higher value; nuclei count: measured here: cell count, toxicity.
Assay [3] can be described thus: endothelial E-selectin expression blockers – imaging, HUVEC, immunofluorescence, MLSMR starter and 10KST1 sets, primary screen (AID 487;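 active = visually confirmed hit in the image check and inhibition above 20%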;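 for inhibition: signal is fraction of cell area covered by stained E-selectin grains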;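 for nuclei count: 100% = median nuclei count of all wells on the same plate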). The settings on record: HUVEC TNFalpha-induced E-selectin immunofluorescence imaging, at 2 µM; inhibition: stronger effect = higher value; nuclei count: measured here: cell number, toxicity.
For assay [4], the target named is Voltage-gated potassium channel subunit beta-2 (Rattus norvegicus) (UniProt P62483). Put plainly: inhibitors of rat Kvbeta2 reductase activity – biochemical, NADPH fluorescence, primary screen (AID 622;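 active = fluorescence slope higher than the sample average by over 3 SD, cut at about -0.22 in these data, passing the limit was not always enough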;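 note: slope of raw intensity against log time taken from 70 to 1610 s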). The settings on record: recombinant KvBeta, 4-cyanobenzaldehyde reduction, at 10 µM, stronger effect = higher value.
For assay [5] the target is unchanged. Put plainly: enhancers of rat Kvbeta2 NADPH turnover – biochemical, NADPH fluorescence, primary screen (AID 623).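 Note: fluorescence intensity change per second fitted from 20 to 320 s.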 The settings on record: Recombinant KvBeta, NADPH fluorescence decrease slope, 10 min; at 10 µM; stronger effect = lower value.
Assay [6] concerns the target Muscarinic acetylcholine receptor M4 (Homo sapiens) (UniProt P08173). Kind of assay: M4-linked GIRK flux change, two-sided – cell-based, HEK293 M4/GIRK, thallium flux, BTC-AM, M4 allosteric agonist project, primary screen (AID 625;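 active = fluorescence slope after compound addition differing from the mean of all tested samples at 99.7% confidence, mostly higher but some lower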;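 note: thallium influx through GIRK channels coupled to M4 in HEK293 cells with BTC-AM dye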). The settings on record: at 10 µM, actives lie on both sides. The method in brief: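 System: HEK293 cells with M4 receptor and GIRK channels | Incubation: Cells overnight at 37 °C, BTC-AM loading 1 h, reads 2 min total | Technique: Kinetic BTC-AM fluorescence sampled at 1 Hz, 10 s pre-addition baseline | Measure: Post-addition slope, 15–24 s, of baseline-normalized fluorescence | Control set: Carbachol positive, DMSO negative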

Assay [7] in a line: blockers of RIG-like receptor reporter activation – cell-based, Sendai virus stimulus, luciferase, 10K MLSCN set, TLR/RLR signaling modifier project, primary screen (AID 602276;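 active = inhibition at or above 50% at 10 µM; inactive = inhibition below 50%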;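 note: firefly luciferase from ISG56 promoter only with Renilla not read in this screen; 0% = Sendai virus plus DMSO and 100% = medium plus DMSO without virus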). The settings on record: HEK293 RL24 IRF3 luciferase reporter, at 10 µM, stronger effect = higher value.
Assay [8] in a line: TLR3 IRF3 reporter activation blockers – cell-based, poly I:C stimulus, luciferase, 10K MLSCN set, primary screen (AID 602277;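 active = inhibition of the reporter signal at or above 50%; inactive = inhibition below 50%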). The note with it: HEK293-TLR3 RL24 IRF3 luciferase reporter, at 10 µM, stronger effect = higher value. In general terms: Reporter assays use an easily measured gene product as a stand-in for the process of interest.

Calls of active or inactive are those of the source.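 Rule for the calls, unless noted: active = NADPH fluorescence slope more negative than the mean of all samples by about 3 SD, 99.7% confidence; inactive = the rest.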

Muscarinic acetylcholine receptor M4 (Homo sapiens), sequence (P08173 whole entry, looked up): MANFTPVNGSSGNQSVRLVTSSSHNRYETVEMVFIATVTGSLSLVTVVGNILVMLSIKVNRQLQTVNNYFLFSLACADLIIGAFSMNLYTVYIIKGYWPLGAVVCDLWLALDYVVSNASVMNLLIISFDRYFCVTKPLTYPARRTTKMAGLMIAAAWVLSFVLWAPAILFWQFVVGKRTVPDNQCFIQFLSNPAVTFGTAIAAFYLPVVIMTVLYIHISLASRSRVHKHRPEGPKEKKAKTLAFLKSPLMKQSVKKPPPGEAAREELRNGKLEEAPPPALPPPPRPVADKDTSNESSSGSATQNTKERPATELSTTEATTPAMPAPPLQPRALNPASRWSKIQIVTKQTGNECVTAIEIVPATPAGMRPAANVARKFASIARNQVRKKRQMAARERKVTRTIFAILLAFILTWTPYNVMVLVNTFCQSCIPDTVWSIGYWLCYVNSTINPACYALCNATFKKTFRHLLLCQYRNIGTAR
Voltage-gated potassium channel subunit beta-2 (Rattus norvegicus), sequence (P62483 whole entry, looked up): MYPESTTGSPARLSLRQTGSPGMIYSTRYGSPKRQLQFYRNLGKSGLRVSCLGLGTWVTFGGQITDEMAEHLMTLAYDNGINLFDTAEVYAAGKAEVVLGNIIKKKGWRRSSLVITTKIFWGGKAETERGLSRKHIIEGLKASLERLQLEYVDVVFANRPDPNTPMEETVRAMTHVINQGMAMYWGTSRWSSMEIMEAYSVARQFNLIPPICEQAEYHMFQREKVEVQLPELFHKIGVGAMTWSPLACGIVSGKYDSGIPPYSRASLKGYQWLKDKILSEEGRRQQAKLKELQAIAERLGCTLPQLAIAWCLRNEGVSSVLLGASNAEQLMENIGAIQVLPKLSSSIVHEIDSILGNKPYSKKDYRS

Usually inhibition stands for the relative decrease from the control value, in per cent. Consider `CCOC(=O)c1nnn(-c2nonc2NC(C)=O)c1C`, for which the cell count in assay [1] is 323. The inhibition in assay [1] was 6.5% (inactive); in assay [3], -39.1% (inactive); in assay [7] it was 17.3% (inactive); in assay [8] it was 14% (inactive). Further, the inhibition of aggregation in assay [2] was -14.1% (inactive). Moreover, the nuclei count in assay [2] amounted to 98.9%; in assay [3] it was 93.3%. Also, the figures for the fluorescence slope in assay [4] and in assay [6] were -0.58 (inactive) and 0.00665 (inactive), respectively. Also, the NADPH fluorescence slope in assay [5] was -1.6e-05 (inactive).

`CCOC(=O)CC1(CC(=O)OCC)NC(=O)c2c(C)sc(C(=O)OCC)c2N1`: the cell count in assay [1] was 704. Besides, the inhibition in assay [1] was -3.5% (inactive); in assay [3], 3.1% (inactive); in assay [7], 10.5% (inactive); in assay [8], 17% (inactive). The inhibition of aggregation in assay [2] was 16% (inactive). Also, the figures for the nuclei count in assay [2] and in assay [3] were 94.4% and 112%, respectively. Besides, the fluorescence slope in assay [4] is -0.402 (inactive); in assay [6], 0.00375 (inactive). For the same molecule, the NADPH fluorescence slope in assay [5] was -3.3e-06 (inactive).

Consider `CC1(C)CC(=O)C(C=NCCO)=C(O)C1`, for which, in assay [1], the cell count came to 416. In addition, the inhibition in assay [1] is -1.8% (inactive); in assay [3], -45.4% (inactive); in assay [7] it was 21.7% (inactive); in assay [8] it was -0.595% (inactive). Besides, the inhibition of aggregation in assay [2] is 57% (active). Besides, the figures for the nuclei count in assay [2] and in assay [3] were 23.4% and 123%, respectively. Moreover, the results for the fluorescence slope in assay [4] and in assay [6] were -0.243 (inactive) and 0.00793 (inactive), respectively. For the same molecule, the NADPH fluorescence slope in assay [5] was -2.1e-05 (inactive).

As to `COc1cc2c(cc1OC)CN(C(=O)COc1ccc(C#N)cc1)CC2`, the cell count in assay [1] was determined as 283. The inhibition in assay [1] was -7.5% (inactive); in assay [3], 4.1% (inactive); in assay [7] it was 6.14% (inactive); in assay [8] it was 4.87% (inactive). The inhibition of aggregation in assay [2] was 4.5% (inactive). Also, the nuclei count in assay [2] stood at 91.8%; in assay [3], 90.3%. The fluorescence slope in assay [4] is -0.574 (inactive); in assay [6] it was 0.00682 (inactive). Moreover, in assay [5], the NADPH fluorescence slope was -4.9e-05 (inactive).

Take `CC(C)OC(=O)CSc1nnc(Cc2ccccc2)n1Cc1ccco1`: the cell count in assay [1] was 726. Besides, the inhibition in assay [1] was 28.5% (active); in assay [3], 44% (inactive); in assay [7], 10.9% (inactive); in assay [8], 6.75% (inactive). Also, the inhibition of aggregation in assay [2] was -13% (inactive). Besides, the nuclei count in assay [2] came out at 106%; in assay [3], 100%. Moreover, the fluorescence slope is -0.419 (inactive) in assay [4] and 0.0048 (inactive) in assay [6]. Moreover, the NADPH fluorescence slope in assay [5] was -2.4e-05 (inactive).

Turning to `CCNC(=O)COc1ccc(Br)cc1Cl`, the cell count in assay [1] amounted to 302. The inhibition in assay [1] is 0% (inactive); in assay [3], 0.5% (inactive); in assay [7], -12.6% (inactive); in assay [8], -57.4% (inactive). The inhibition of aggregation in assay [2] is -7.5% (inactive). Besides, the nuclei count in assay [2] worked out at 93.8%; in assay [3] it was 109%. For the same molecule, the fluorescence slope was -0.547 (inactive) in assay [4] and 0.00609 (inactive) in assay [6]. Also, the NADPH fluorescence slope in assay [5] is 2.4e-05 (inactive).

Take `CCOC(=O)C1CCN(C(=O)CSc2n[nH]c(=O)[nH]c2=O)CC1`: in assay [1], the cell count is 653. Moreover, the inhibition in assay [1] was 7.8% (inactive); in assay [3] it was 34.2% (inactive); in assay [7] it was 12.2% (inactive); in assay [8], 9.53% (inactive). The inhibition of aggregation in assay [2] was 16.5% (inactive). Further, the results for the nuclei count in assay [2] and in assay [3] were 88.6% and 114%, respectively. In addition, the results for the fluorescence slope in assay [4] and in assay [6] were -0.339 (inactive) and 0.00512 (inactive), respectively. Also, in assay [5], the NADPH fluorescence slope is -5.5e-05 (inactive).

Take `O=C(NC1CCc2ccccc21)C1CCN(S(=O)(=O)c2ccc(-n3cnnn3)cc2)CC1` (centres undefined): the cell count in assay [1] was found to be 698. For the same molecule, the inhibition is 7.5% (inactive) in assay [1], -37.5% (inactive) in assay [3], 15.1% (inactive) in assay [7] and 30.1% (inactive) in assay [8]. For the same molecule, the inhibition of aggregation in assay [2] is -23.2% (inactive). The nuclei count in assay [2] came to 118%; in assay [3] it was 91.8%. For the same molecule, the figures for the fluorescence slope in assay [4] and in assay [6] were -0.553 (inactive) and 0.00483 (inactive), respectively. The NADPH fluorescence slope in assay [5] is 1.5e-06 (inactive).

With `CC(=O)SCC(=O)N=c1sc2cc(F)ccc2n1C`, in assay [1], the cell count came to 491. For the same molecule, the inhibition in assay [1] was 1.1% (inactive); in assay [3], 3.4% (inactive); in assay [7], 3.65% (inactive); in assay [8], 2.45% (inactive). Also, the inhibition of aggregation in assay [2] was -2.8% (inactive). Also, the results for the nuclei count in assay [2] and in assay [3] were 91.7% and 104%, respectively. Moreover, the fluorescence slope in assay [4] is -0.493 (inactive); in assay [6], 0.00565 (inactive). Moreover, the NADPH fluorescence slope in assay [5] was 4.8e-06 (inactive).

Take `COc1ccc(N2C(=O)CC(NC3CC3)C2=O)cc1` (centres undefined): in assay [1], the cell count was 416. The inhibition in assay [1] is 9.4% (inactive); in assay [3], 7.7% (inactive); in assay [7] it was 16.4% (inactive); in assay [8], 24% (inactive). Besides, the inhibition of aggregation in assay [2] is 0.9% (inactive). Besides, the figures for the nuclei count in assay [2] and in assay [3] were 108% and 110%, respectively. The fluorescence slope is -0.577 (inactive) in assay [4] and 0.00561 (inactive) in assay [6]. Also, the NADPH fluorescence slope in assay [5] is 1.5e-05 (inactive).

Consider `N#CC1=C(N)N(c2ccccc2)C2=C(C(=O)CCC2)C1c1cccs1` (centres undefined), for which, in assay [1], the cell count amounted to 610. Also, the inhibition in assay [1] was 0% (inactive); in assay [3], -53.5% (inactive); in assay [7], -12.6% (inactive); in assay [8], -9.24% (inactive). Also, the inhibition of aggregation in assay [2] is 3.8% (inactive). Besides, the results for the nuclei count in assay [2] and in assay [3] were 108% and 98.1%, respectively. Further, the fluorescence slope in assay [4] was -0.362 (inactive); in assay [6], 0.00595 (inactive). For the same molecule, the NADPH fluorescence slope in assay [5] was -4.2e-05 (inactive).

For `CCOC(=O)CSc1nc2cc(C(=O)NCc3ccco3)ccc2c(=O)n1-c1ccc(F)cc1`, the cell count in assay [1] was 329. Besides, the inhibition in assay [1] was 7.7% (inactive); in assay [3], 7.7% (inactive); in assay [7] it was -7.4% (inactive); in assay [8], -0.0676% (inactive). For the same molecule, in assay [2], the inhibition of aggregation was -7.1% (inactive). Further, the nuclei count worked out at 104% in assay [2] and 92.9% in assay [3]. The fluorescence slope is -0.481 (inactive) in assay [4] and 0.00969 (inactive) in assay [6]. The NADPH fluorescence slope in assay [5] was 0.000117 (inactive).

Consider `CC1CCN(S(=O)(=O)c2ccc(S(=O)(=O)NCC(=O)C(C)(C)C)cc2)CC1`, for which, in assay [1], the cell count was determined as 528. Also, the inhibition in assay [1] was -14.7% (inactive); in assay [3] it was -189% (inactive); in assay [7], 0.588% (inactive); in assay [8], 9.79% (inactive). In assay [2], the inhibition of aggregation was -10.2% (inactive). The nuclei count in assay [2] came out at 113%; in assay [3] it was 166%. The figures for the fluorescence slope in assay [4] and in assay [6] were -0.571 (inactive) and 0.00717 (inactive), respectively. Also, the NADPH fluorescence slope in assay [5] was -7.1e-05 (inactive).

In the case of `Cc1ccc(S(=O)(=O)NCCNC(=O)c2ccccc2)cc1`, the cell count in assay [1] came to 212. Further, the inhibition in assay [1] was -4.9% (inactive); in assay [3], -38.2% (inactive); in assay [7], 13.4% (inactive); in assay [8], 10.4% (inactive). Further, the inhibition of aggregation in assay [2] is 10.3% (inactive). Also, the nuclei count was 97.8% in assay [2] and 93.6% in assay [3]. For the same molecule, the fluorescence slope in assay [4] is -0.282 (inactive); in assay [6], 0.00552 (inactive). Besides, in assay [5], the NADPH fluorescence slope is -4.2e-05 (inactive).

The values above are taken from PubChem BioAssay.
